{"source": "paper PMC2741613", "about": "(Journal of the American Chemical Society, 2009)", "key": {"[1]": {"biological_target": "T1, PTP1B (Homo sapiens, UniProt P18031)", "T1 sequence (P18031 1-435)": "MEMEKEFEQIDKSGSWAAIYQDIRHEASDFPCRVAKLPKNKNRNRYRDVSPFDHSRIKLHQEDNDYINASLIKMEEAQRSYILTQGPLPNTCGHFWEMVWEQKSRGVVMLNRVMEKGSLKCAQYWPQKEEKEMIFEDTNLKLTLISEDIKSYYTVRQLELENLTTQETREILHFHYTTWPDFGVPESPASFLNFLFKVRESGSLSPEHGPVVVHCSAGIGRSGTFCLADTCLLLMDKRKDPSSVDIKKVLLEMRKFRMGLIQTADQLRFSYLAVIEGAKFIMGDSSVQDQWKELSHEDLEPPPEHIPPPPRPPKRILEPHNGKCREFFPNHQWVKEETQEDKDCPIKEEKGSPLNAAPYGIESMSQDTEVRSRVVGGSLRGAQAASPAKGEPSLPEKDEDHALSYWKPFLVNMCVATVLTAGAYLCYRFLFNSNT", "assay": "PTP activity assay with pNPP, PTP1B", "type": "biochemical", "summary_of_the_method": "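Reactions started by adding enzyme (2 nM final) to mixtures with varied pNPP and varied test compound. Rates fitted with an enzyme-kinetics model to give Ki and mode of inhibition.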"}, "[2]": {"biological_target": "T2, SHP2 (Homo sapiens, UniProt Q06124)", "T2 sequence (Q06124 1-593)": "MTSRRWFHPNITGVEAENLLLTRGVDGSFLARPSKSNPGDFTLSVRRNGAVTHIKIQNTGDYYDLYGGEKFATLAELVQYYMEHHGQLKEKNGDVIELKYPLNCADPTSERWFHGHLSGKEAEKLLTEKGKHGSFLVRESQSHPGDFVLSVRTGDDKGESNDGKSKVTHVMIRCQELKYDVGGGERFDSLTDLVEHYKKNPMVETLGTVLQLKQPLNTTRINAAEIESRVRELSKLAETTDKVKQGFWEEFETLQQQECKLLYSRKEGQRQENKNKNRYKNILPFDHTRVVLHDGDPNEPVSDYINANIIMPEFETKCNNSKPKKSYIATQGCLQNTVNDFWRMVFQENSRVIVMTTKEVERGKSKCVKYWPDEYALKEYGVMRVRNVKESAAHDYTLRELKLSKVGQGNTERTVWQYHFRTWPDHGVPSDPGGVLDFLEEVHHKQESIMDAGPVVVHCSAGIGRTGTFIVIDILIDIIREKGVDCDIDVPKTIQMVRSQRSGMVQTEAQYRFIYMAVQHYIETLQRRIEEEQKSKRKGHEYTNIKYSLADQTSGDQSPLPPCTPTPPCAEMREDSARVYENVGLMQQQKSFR", "assay": "PTP activity assay with pNPP, SHP2", "type": "biochemical", "summary_of_the_method": "(§1)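 Reactions started by adding enzyme to mixtures with various pNPP and test-compound concentrations. Rates were fitted with an enzyme-kinetics model for Ki.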"}, "[3]": {"biological_target": "T3, PTP-Meg2 (Homo sapiens, UniProt P43378)", "T3 sequence (P43378 1-593)": "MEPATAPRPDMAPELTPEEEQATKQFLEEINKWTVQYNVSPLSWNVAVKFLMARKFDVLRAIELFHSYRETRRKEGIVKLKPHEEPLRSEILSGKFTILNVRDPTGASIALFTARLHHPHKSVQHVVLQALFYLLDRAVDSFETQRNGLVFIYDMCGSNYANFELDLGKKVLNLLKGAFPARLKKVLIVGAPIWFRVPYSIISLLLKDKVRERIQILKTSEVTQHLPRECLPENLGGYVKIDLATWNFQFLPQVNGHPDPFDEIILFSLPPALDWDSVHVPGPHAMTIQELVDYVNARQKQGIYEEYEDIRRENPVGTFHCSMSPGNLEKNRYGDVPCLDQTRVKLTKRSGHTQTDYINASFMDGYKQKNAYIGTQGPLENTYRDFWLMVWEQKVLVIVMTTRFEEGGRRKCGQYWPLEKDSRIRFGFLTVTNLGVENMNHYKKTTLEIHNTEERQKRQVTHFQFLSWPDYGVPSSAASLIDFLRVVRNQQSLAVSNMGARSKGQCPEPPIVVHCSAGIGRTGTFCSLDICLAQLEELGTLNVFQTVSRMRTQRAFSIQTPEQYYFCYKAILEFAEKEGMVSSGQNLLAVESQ", "assay": "PTP activity assay with pNPP, PTP-Meg2", "type": "biochemical", "summary_of_the_method": "as §1"}, "[4]": {"biological_target": "LAR (Homo sapiens, UniProt P10586)", "sequence (P10586 30-1907, species assumed)": "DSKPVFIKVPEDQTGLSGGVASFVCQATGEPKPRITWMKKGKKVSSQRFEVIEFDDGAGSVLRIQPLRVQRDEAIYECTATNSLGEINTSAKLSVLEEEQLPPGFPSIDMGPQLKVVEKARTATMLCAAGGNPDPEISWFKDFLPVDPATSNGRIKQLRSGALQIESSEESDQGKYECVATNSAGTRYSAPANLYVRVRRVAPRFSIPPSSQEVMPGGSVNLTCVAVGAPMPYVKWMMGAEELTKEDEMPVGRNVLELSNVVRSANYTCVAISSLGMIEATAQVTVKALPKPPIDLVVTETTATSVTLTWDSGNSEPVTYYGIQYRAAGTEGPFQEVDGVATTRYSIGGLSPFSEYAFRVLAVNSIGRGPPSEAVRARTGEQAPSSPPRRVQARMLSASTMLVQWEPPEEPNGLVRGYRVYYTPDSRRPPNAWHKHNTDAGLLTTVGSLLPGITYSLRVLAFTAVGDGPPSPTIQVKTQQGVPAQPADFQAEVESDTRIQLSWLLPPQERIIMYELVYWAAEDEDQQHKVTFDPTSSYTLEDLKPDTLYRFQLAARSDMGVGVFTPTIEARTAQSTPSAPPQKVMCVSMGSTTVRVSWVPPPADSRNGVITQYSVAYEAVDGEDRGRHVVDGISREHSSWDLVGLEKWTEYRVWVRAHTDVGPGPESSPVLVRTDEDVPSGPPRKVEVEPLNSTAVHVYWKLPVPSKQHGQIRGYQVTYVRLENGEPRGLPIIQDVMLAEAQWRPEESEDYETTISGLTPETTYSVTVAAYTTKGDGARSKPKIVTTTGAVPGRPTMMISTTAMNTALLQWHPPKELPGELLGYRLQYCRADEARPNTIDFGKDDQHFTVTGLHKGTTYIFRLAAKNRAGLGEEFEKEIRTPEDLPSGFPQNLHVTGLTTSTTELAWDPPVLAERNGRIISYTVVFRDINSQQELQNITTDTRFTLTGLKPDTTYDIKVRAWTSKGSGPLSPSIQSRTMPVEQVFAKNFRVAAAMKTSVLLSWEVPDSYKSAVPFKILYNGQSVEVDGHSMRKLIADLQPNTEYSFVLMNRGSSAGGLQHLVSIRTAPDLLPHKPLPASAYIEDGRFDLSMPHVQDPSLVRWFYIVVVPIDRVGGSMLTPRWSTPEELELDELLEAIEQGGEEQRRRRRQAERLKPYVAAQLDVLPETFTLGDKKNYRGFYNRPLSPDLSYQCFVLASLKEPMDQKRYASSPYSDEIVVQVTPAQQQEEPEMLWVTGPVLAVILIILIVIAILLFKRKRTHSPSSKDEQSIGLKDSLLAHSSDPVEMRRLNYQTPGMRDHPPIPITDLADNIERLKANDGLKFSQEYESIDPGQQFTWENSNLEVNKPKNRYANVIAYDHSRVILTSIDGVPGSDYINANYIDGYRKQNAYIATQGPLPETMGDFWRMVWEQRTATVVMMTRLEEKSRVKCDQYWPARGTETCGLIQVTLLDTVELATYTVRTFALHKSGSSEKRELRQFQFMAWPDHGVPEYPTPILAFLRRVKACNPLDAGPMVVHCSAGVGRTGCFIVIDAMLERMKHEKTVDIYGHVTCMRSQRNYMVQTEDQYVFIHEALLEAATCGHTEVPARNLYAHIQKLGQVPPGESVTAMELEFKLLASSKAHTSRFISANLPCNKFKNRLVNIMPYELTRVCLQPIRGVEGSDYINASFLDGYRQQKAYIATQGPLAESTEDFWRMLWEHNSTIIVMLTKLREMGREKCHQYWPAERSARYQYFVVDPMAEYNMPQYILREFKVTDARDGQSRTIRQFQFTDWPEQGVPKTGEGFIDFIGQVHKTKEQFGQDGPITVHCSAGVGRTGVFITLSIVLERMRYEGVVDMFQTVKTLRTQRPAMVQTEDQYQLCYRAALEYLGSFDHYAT", "assay": "PTP activity assay with pNPP, LAR", "type": "biochemical", "summary_of_the_method": "as §1"}, "[5]": {"biological_target": "T4, Cdc14A (Homo sapiens, UniProt Q9UNH5)", "T4 sequence (Q9UNH5 1-594)": "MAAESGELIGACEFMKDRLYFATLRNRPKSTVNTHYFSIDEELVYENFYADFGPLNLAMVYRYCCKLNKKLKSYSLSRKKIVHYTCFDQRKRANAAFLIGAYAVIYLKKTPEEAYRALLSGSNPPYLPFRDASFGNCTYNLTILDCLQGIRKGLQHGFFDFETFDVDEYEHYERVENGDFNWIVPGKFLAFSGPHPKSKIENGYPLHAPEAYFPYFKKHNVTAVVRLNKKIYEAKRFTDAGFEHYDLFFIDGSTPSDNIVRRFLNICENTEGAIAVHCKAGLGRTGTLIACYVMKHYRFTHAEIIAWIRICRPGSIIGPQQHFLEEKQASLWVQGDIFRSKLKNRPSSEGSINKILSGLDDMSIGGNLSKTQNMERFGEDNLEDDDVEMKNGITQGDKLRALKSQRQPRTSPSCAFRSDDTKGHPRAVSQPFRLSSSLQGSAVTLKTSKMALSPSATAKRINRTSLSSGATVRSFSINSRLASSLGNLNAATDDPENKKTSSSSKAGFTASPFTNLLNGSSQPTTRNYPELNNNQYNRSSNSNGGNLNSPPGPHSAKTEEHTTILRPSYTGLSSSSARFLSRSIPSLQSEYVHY", "assay": "PTP activity assay with pNPP, Cdc14A", "type": "biochemical", "summary_of_the_method": "as §1"}, "[6]": {"biological_target": "VHR (Homo sapiens, UniProt P51452)", "sequence (P51452 whole entry, species assumed)": "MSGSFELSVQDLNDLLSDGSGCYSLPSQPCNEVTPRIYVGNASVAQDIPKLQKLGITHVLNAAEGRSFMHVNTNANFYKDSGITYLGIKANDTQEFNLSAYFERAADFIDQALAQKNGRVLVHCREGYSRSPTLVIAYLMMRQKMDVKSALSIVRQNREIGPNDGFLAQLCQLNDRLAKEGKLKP", "assay": "PTP activity assay with pNPP, VHR", "type": "biochemical", "summary_of_the_method": "as §1"}, "[7]": {"test_system": "pSrc416 in PTP1B−/− mouse embryo fibroblast cells", "assay": "Src phosphorylation at Tyr416 in cells", "type": "cell-based", "conditions": "treated for two hours, various concentrations", "summary_of_the_method": "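PTP1B−/− mouse embryo fibroblasts at 80% confluence were exposed to test compound for two hours, then lysed and cleared at 15,000 rpm for 10 min. 30 μg total protein run on SDS-PAGE and blotted to PVDF. Probed with anti-pSrc416, anti-pSrc527 and anti-Src antibodies, HRP-conjugated secondaries.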"}}}
{"smiles": "CCc1ccc(C(=O)NCCCC[C@H](NC(=O)[C@H](Cc2ccc(C(F)(F)P(=O)(O)O)cc2)NC(=O)[C@H](Cc2ccccc2)NC(=O)CO[C@H]2C[C@@H](C)CC[C@@H]2C(C)C)C(N)=O)cc1", "note": "[Compound 8]", "values": [{"measurement": "Ki", "setting": "[1]; PTP1B", "value": "34 ± 2.8", "unit": "nM"}, {"measurement": "selectivity for TC-PTP over PTP1B", "setting": "[1]; TC-PTP versus PTP1B", "value": 8, "unit": "fold"}, {"measurement": "Ki", "setting": "[2]", "value": "> 1000", "unit": "nM"}, {"measurement": "Ki", "setting": "[3]", "value": "> 1000", "unit": "nM"}, {"measurement": "Ki", "setting": "[4]", "value": "> 1000", "unit": "nM"}, {"measurement": "Ki", "setting": "[5]", "value": "> 1000", "unit": "nM"}, {"measurement": "Ki", "setting": "[6]", "value": "> 1000", "unit": "nM"}, {"measurement": "effect on pSrc416 phosphorylation", "setting": "[7]", "value": "dose-dependent increase"}]}
